Experimental data taken from the EternaBench riboswitch data.

Tested on: MS2 coat protein
Experiment: apparent Kd, MS2 coat protein; higher = weaker binding; RNA-MaP array; FMN 200 µM where present
Summary of the method: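 Designs on Illumina sequencing-chip clusters, transcribed by stalled E. coli RNA polymerase, were exposed to SNAP-549-labelled MS2 coat protein in doubling steps from 0.7 or 1.5 nM up to 3 µM, without and then with constant ligand. The buffer held 100 mM Tris-HCl pH 7.5, 80 mM KCl, 4 mM MgCl2, BSA, DTT, yeast tRNA and Tween-20. Apparent Kd values are medians of filtered per-cluster binding-curve fits to green signal normalised to red-channel RNA signal and control-cluster median Fmax.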

[1] = designed as: ON switch for flavin mononucleotide, no ligand
[2] = ligand present: flavin mononucleotide, designed as: ON switch for flavin mononucleotide
[3] = designed as: OFF switch for flavin mononucleotide, no ligand
[4] = ligand present: flavin mononucleotide, designed as: OFF switch for flavin mononucleotide

Sequence	apparent Kd [1] [nM]	apparent Kd [2] [nM]	apparent Kd [3] [nM]	apparent Kd [4] [nM]
ACACAUGAGGAUCACCCAUGUAGCUGGCGUCUGCGCCAGCCACAGGAUAUACGGCUACACAAGCCGUAGAAGGGUGAUAAACAC	62.9	27.2	–	–
GUAGCAUUGUGAGGAUAUCCAUAUCCGAAAGGGACAUGAGGAUCACCCAUGUCGCGAAAGCGGUGGGAGAAGGCACUAUGCUAC	4.31	4.03	–	–
GAUCCUUCUGUUAGGAUAUGCUUUGGGCUUCCGCAGCAGAAGGAACAUGAGGAUCACCCAUGUCCAAUGCCGUC	–	–	56.6	63.9
GUACAGUAGUGAGGAUAUACGAGAUCGAUAGAUCGGCGAUCCAAUAAUACAUGAGGAUCACCCAUGUAGAAGGCACUUCUGUAC	–	–	7.69	113
UUGGACGUCGUUGGAUAUGUAGGAUAUUCCUACAUGAGGAUCACCCAUGUUGACAUGGAAGAAGGACAGAAGGACGAUGUCCAU	196	6.05	–	–
UUGCCUCAGAACAUGAGGAUCACCCAUGUGCUGCGGGCAUCGUAGGAUAUGAUGGUAUGAUACCAUCAGAAGGAUGAUGGUACC	6.18	5.77	–	–
UAUGUGUCAGGAUAUUAGUAGUGUGUGGAUACAUAUAUUGCUGAGAAGGGACAUGAGGAUCACCCAUGUACCUU	–	–	16.2	17.5
GCGUAACAUGAGGAUCACCCAUGUACCCGAGAAUUCGGGUCUAGAAGGGUGACCGGUCGUUUGGCACAGGAUAUAGACGUUGUG	30.7	11.3	–	–
UACGGACAUGAGGAUCACCCAUGUGAGGAUAUCGGUACCGAUAGCAUAAUAUAAUCGGCGAGAAGGCACAGCGU	–	–	32.7	42.8
AUUAACUACAUAGGAUAUUGAUACAUGAGGAUCACCCAUGUCACGUAUUUAUAUUAAACAUUUGACAAGAAGGAUGUGGUUACA	17.2	7.01	–	–
UUUUCACAUGAGGAUCACCCAUGUGAGGAUAUGGUUUCGCUGGCCGUAGCCAGUGGAACCAGAAGGCGCGUGAU	–	–	60.7	66.4
GAAACCUCAGGUUAAGGUUGACGACAUGAGGAUCACCCAUGUAGAAGGACCAAGGCGACCGUACGGUAGGAUAUACACGGGAGG	–	–	10.8	24.9
AAAAUCUAUUGAGGAUAUUCAAACACUACAUACGGAGAAGGCAAACAAUCAUGAGGACAUGAGGAUCACCCAUGUUGUGACCAU	25.5	19.4	–	–
UGAUCGAAAGAUCAUAGAUUCUGGCAGGAUAUGCAGUAGUUUUAAUUUACAUGAGGAUCACCCAUGUAGAAGGGCUAGAGUCUA	–	–	6.33	7.4
AAUCAACGAAUACCAGGGCAUUAAUGAGAAGGCCAAUCACAUGAGGAUCACCCAUGUACGAGAGUGGAGGAUAUCAGUGGGCCG	111	11.3	–	–
CAUUAAUUCAUUAUAGUAAUUAUACAGGAUAUGUUACAUGAGGAUCACCCAUGUAUUCUUGGUAAACAGAAGGGUAUUUCUAGU	–	–	7.35	9.31
CAACGUGGAGGAUAUUAGCGAGACAACAUGAGGAUCACCCAUGUGGUACUCAUCUCCUCCUGAGAAGGCUACGCCC	–	–	11.8	12.3
AAUAUGAGCUGGAAUAAACUCAAAACAUGAGGAUCACCCAUGUAGGAUAUCAGCACGAUAAGUGCUGAGAAGGACAACCAGCUC	–	–	13.8	15.5
AAGGAUAGAGGAUAUACAUAGAUACAGAUUCAUGUAGAACUACAUGAGGAUCACCCAUGUAGAAGGCUAUCCUA	–	–	32.9	239
CACGAUGAUGUAGGAUAUAUACUGGAAUACAGUAUAGAAGGACAUGAGGAUCACCCAUGUUAAGUGCCUCCAAGUAACAUCGUG	–	–	17.2	25.4
AAACCGUAAAUGCGGGCAUGUACACAGGAUAUCCCGUGACAUGAGGAUCACCCAUGUAACACAUUGGAGAAGGGUGUUCACGUA	177	19.6	–	–
AAAAAGCUAGGAUAUACAUGAAAAAAAAAAAAGUAAAAAAAACAUGAGGAUCACCCAUGUAGAAGGAGCAAAAA	–	–	44	39.5
AAAACAUGAGGAUCACCCAUGUAAUGAUCGGUUGAUGAAAGUGAGGAUAUACAAAAUUUUAUGGAGUAGAAGGCACUGGGUUCA	31.4	31.9	–	–
UUUUAACAUGAGGAUCACCCAUGUGAGGAUAUCGAUAUUUUUAUUAAUAUUAAUAAAACGAGAAGGCACAUUUU	–	–	–	90.2
GUAUGACAAAGUCAUACCGCUUUGACAUGAGGAUCACCCAUGUAGGAUAUAUUAAUCAAAGAUUAAUAGAAGGACAUGUUUCUU	–	–	43.7	114
GCCUCAUAGUAGAAGGGACUUAGGCAGUUAAGCAUCAUCUCCAUUUCACAUGAGGAUCACCCAUGUCAGGAUAUACUAAGAGGC	–	–	9.39	24.5
CAAGGAUACUUAUAAGCUGACAAACCAGAAGGAUGAGCCUCUACAUGAGGAUCACCCAUGUGUUCGUAGGAUAUGGGUCGGAAG	11.3	31.5	–	–
AGUCGGUUCUUUUAACAUGAGGAUCACCCAUGUAUUUGCAACUAGGAUAUCGAUAAUUAUUUCGUCGAGAAGGAGUAUACAUAA	–	–	24.2	38.5
